Tests used:
H5N1 subtype [1] = assay: Antiviral activity against Influenza A virus Gull/PA/4175/83/H5N1 infected MDCK cells after 42 to 46 hrs by neutral red dye uptake assay; type: functional, organism-based, Influenza A virus (A/gull/Pennsylvania/4175/83(H5N1)); conditions: mdck
H5N1 subtype [2] = assay: Antiviral activity against Influenza A virus Hong Kong/213/2003/H5N1 infected MDCK cells after 42 to 46 hrs by neutral red dye uptake assay; type: functional, organism-based, Influenza A virus (A/Hong Kong/213/2003(H5N1)); conditions: mdck
H5N1 subtype [3] = assay: Antiviral activity against Influenza A virus Hong Kong/213/2003/H5N1 infected MDCK cells after 3 days by virus yield reduction assay; type: functional, Influenza A virus (A/Hong Kong/213/2003(H5N1))
Influenza A virus [4] = assay: Antiviral activity against Influenza A virus Vietnam/1203/ 2004H/H5N1 infected MDCK cells assessed as inhibition of virus-induced cytopathic effect after 3 days; type: functional, organism-based, A/Viet Nam/1203/2004(H5N1); conditions: mdck
Influenza A virus [5] = assay: Antiviral activity against Influenza A virus Vietnam/1203/ 2004H/H5N1 infected MDCK cells after 42 to 46 hrs by neutral red dye uptake assay; type: functional, organism-based, A/Viet Nam/1203/2004(H5N1); conditions: mdck
Influenza A virus [6] = assay: Antiviral activity against Influenza A virus Vietnam/1203/ 2004H/H5N1 infected MDCK cells after 3 days by virus yield reduction assay; type: functional, A/Viet Nam/1203/2004(H5N1)
[7] = Selectivity ratio of IC50 for MDCK cells to EC50 for inhibition of virus-induced cytopathic effect of Influenza A virus Duck/MN/1525/81/H5N1; type: cell-based; conditions: dog, mdck
Method in brief: (§1)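 IC50 (50% inhibition of uninfected MDCK cells) divided by EC50 (concentration reducing virus-induced CPE by 50%, scored visually), both from replicate serial-dilution assays.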

[8] = Selectivity ratio of IC50 for MDCK cells to EC50 for Influenza A virus Duck/MN/1525/81/H5N1 by neutral red dye uptake assay; type: ADME, cell-based; conditions: dog, mdck
Method in brief: (§2)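 Neutral red uptake in MDCK cells: IC50 (50% inhibition of uninfected cells) divided by EC50 (50% inhibition of virus effect), both from replicate serial-dilution assays.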

[9] = Selectivity ratio of IC50 for MDCK cells to EC90 for Influenza A virus Duck/MN/1525/81/H5N1 by virus yield reduction assay; type: ADME, cell-based; conditions: dog, mdck
Method in brief: (§3)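 IC50 (50% inhibition of uninfected MDCK cells) divided by EC90 (concentration reducing the infectious virus titer by 90% in the yield reduction assay).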

[10] = Selectivity ratio of IC50 for MDCK cells to EC50 for inhibition of virus-induced cytopathic effect of Influenza A virus Gull/PA/4175/83/H5N1; type: cell-based; conditions: dog, mdck; method in brief: as §1
[11] = Selectivity ratio of IC50 for MDCK cells to EC50 for Influenza A virus Gull/PA/4175/83/H5N1 by neutral red dye uptake assay; type: ADME, cell-based; conditions: dog, mdck; method in brief: as §2
[12] = Selectivity ratio of IC50 for MDCK cells to EC50 for Influenza A virus Hong Kong/213/2003/H5N1 by neutral red dye uptake assay; type: ADME, cell-based; conditions: dog, mdck; method in brief: as §2
[13] = Selectivity ratio of IC50 for MDCK cells to EC90 for Influenza A virus Hong Kong/213/2003/H5N1 by virus yield reduction assay; type: ADME, cell-based; conditions: dog, mdck; method in brief: as §3
[14] = Selectivity ratio of IC50 for MDCK cells to EC50 for inhibition of virus-induced cytopathic effect of Influenza A virus Vietnam/1203/ 2004H/H5N1; type: cell-based; conditions: dog, mdck; method in brief: as §1
[15] = Selectivity ratio of IC50 for MDCK cells to EC50 for Influenza A virus Vietnam/1203/ 2004H/H5N1 by neutral red dye uptake assay; type: ADME, cell-based; conditions: dog, mdck; method in brief: as §2
[16] = Selectivity ratio of IC50 for MDCK cells to EC90 for Influenza A virus Vietnam/1203/ 2004H/H5N1 by virus yield reduction assay; type: ADME, cell-based; conditions: dog, mdck; method in brief: as §3
Influenza A virus [17] = assay: Antiviral activity against Influenza A virus California/07/2009 /H1N1 infected MDCK cells assessed as inhibition of virus-induced cytopathic effect after 3 days; type: functional, organism-based, A/California/07/2009(H1N1); conditions: mdck
Influenza A virus [18] = assay: Antiviral activity against Influenza A virus California/07/2009 /H1N1 infected MDCK cells after 42 to 46 hrs by neutral red dye uptake assay; type: functional, organism-based, A/California/07/2009(H1N1); conditions: mdck
Influenza A virus [19] = assay: Antiviral activity against Influenza A virus California/07/2009 /H1N1 infected MDCK cells after 3 days by virus yield reduction assay; type: functional, A/California/07/2009(H1N1)
[20] = Antiviral activity against Influenza A virus Solomon Islands/03/2006/H1N1 infected MDCK cells assessed as inhibition of virus-induced cytopathic effect after 3 days; type: functional, organism-based, Influenza A virus (A/Solomon Islands/3/2006(H1N1)); conditions: mdck
Method in brief: (§4)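 Triplicate MDCK (ATCC CCL-34) wells got serial dilutions of compound. They were then inoculated with ≤300 CCID50, enough for ~100% CPE in control wells within 3 days, using the same inoculum for all replicates. CPE was scored visually. EC50 is the concentration reducing CPE by 50%, as the mean of triplicates.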

[21] = system: Influenza A virus (A/Puerto Rico/8/1934(H1N1)); assay: Antiviral activity against Influenza A virus Solomon Islands/03/2006/H1N1 infected MDCK cells after 42 to 46 hrs by neutral red dye uptake assay; type: functional, organism-based, Influenza A virus (A/Solomon Islands/3/2006(H1N1)); conditions: mdck
Method in brief: (§5)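 Triplicate MDCK wells got serial compound dilutions, then ≤300 CCID50 of virus, with the same inoculum for all replicates. Antiviral effect was read by neutral red dye uptake. EC50 is the concentration giving 50% inhibition of the virus effect, as the mean of triplicates.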

[22] = system: Influenza A virus (A/Puerto Rico/8/1934(H1N1)); assay: Antiviral activity against Influenza A virus Solomon Islands/03/2006/H1N1 infected MDCK cells after 3 days by virus yield reduction assay; type: functional, Influenza A virus (A/Solomon Islands/3/2006(H1N1))
Method in brief: (§6)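 Yield reduction assay: MDCK cells got serial compound dilutions and ≤300 CCID50 virus, in triplicate. Progeny virus was titrated. EC90 is the concentration reducing the infectious titer by 90%, as the mean of triplicates.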

Influenza A virus [23] = assay: Antiviral activity against Influenza A virus Wisconsin/67/2005/H3N2 infected MDCK cells assessed as inhibition of virus-induced cytopathic effect after 3 days; type: functional, organism-based, Influenza A virus (A/Wisconsin/67/2005(H3N2)); conditions: mdck; method in brief: as §4
Influenza A virus [24] = assay: Antiviral activity against Influenza A virus Wisconsin/67/2005/H3N2 infected MDCK cells after 42 to 46 hrs by neutral red dye uptake assay; type: functional, organism-based, Influenza A virus (A/Wisconsin/67/2005(H3N2)); conditions: mdck; method in brief: as §5
Influenza A virus [25] = assay: Antiviral activity against Influenza A virus Wisconsin/67/2005/H3N2 infected MDCK cells after 3 days by virus yield reduction assay; type: functional, Influenza A virus (A/Wisconsin/67/2005(H3N2)); method in brief: as §6
Influenza B virus [26] = assay: Antiviral activity against Influenza B virus Malaysia/2506/2004 infected MDCK cells assessed as inhibition of virus-induced cytopathic effect after 3 days; type: functional, organism-based, B/Malaysia/2506/2004; conditions: mdck; method in brief: as §4
Influenza B virus [27] = assay: Antiviral activity against Influenza B virus Malaysia/2506/2004 infected MDCK cells after 42 to 46 hrs by neutral red dye uptake assay; type: functional, organism-based, B/Malaysia/2506/2004; conditions: mdck; method in brief: as §5
Influenza B virus [28] = assay: Antiviral activity against Influenza B virus Malaysia/2506/2004 infected MDCK cells after 3 days by virus yield reduction assay; type: functional, B/Malaysia/2506/2004; method in brief: as §6
[29] = Selectivity ratio of IC50 for MDCK cells to EC50 for inhibition of virus-induced cytopathic effect of Influenza A virus California/07/2009 /H1N1; type: cell-based; conditions: dog, mdck; method in brief: as §1
[30] = Selectivity ratio of IC50 for MDCK cells to EC50 for Influenza A virus California/07/2009 /H1N1 by neutral red dye uptake assay; type: ADME, cell-based; conditions: dog, mdck; method in brief: as §2
[31] = Selectivity ratio of IC50 for MDCK cells to EC90 for Influenza A virus California/07/2009 /H1N1 by virus yield reduction assay; type: ADME, cell-based; conditions: dog, mdck; method in brief: as §3
[32] = Selectivity ratio of IC50 for MDCK cells to EC50 for inhibition of virus-induced cytopathic effect of Influenza A virus Solomon Islands/03/2006/H1N1; type: cell-based; conditions: dog, mdck; method in brief: as §1
[33] = Selectivity ratio of IC50 for MDCK cells to EC50 for Influenza A virus Solomon Islands/03/2006/H1N1 by neutral red dye uptake assay; type: ADME, cell-based; conditions: dog, mdck; method in brief: as §2
[34] = Selectivity ratio of IC50 for MDCK cells to EC90 for Influenza A virus Solomon Islands/03/2006/H1N1 by virus yield reduction assay; type: ADME, cell-based; conditions: dog, mdck; method in brief: as §3
[35] = Selectivity ratio of IC50 for MDCK cells to EC50 for inhibition of virus-induced cytopathic effect of Influenza A virus Wisconsin/67/2005/H3N2; type: cell-based; conditions: dog, mdck; method in brief: as §1
[36] = Selectivity ratio of IC50 for MDCK cells to EC50 for Influenza A virus Wisconsin/67/2005/H3N2 by neutral red dye uptake assay; type: ADME, cell-based; conditions: dog, mdck; method in brief: as §2
[37] = Selectivity ratio of IC50 for MDCK cells to EC90 for Influenza A virus Wisconsin/67/2005/H3N2 by virus yield reduction assay; type: ADME, cell-based; conditions: dog, mdck; method in brief: as §3
[38] = Selectivity ratio of IC50 for MDCK cells to EC50 for inhibition of virus-induced cytopathic effect of Influenza B virus Malaysia/2506/2004; type: cell-based; conditions: dog, mdck; method in brief: as §1
[39] = Selectivity ratio of IC50 for MDCK cells to EC50 for Influenza B virus Malaysia/2506/2004 by neutral red dye uptake assay; type: ADME, cell-based; conditions: dog, mdck; method in brief: as §2
[40] = Selectivity ratio of IC50 for MDCK cells to EC90 for Influenza B virus Malaysia/2506/2004 by virus yield reduction assay; type: ADME, cell-based; conditions: dog, mdck; method in brief: as §3
H5N1 subtype [41] = assay: Antiviral activity against Influenza A virus Duck/MN/1525/81/H5N1 infected MDCK cells assessed as inhibition of virus-induced cytopathic effect after 3 days; type: functional, organism-based, Influenza A virus (A/duck/Minnesota/1525/1981(H5N1)); conditions: mdck
H5N1 subtype [42] = assay: Antiviral activity against Influenza A virus Duck/MN/1525/81/H5N1 infected MDCK cells after 42 to 46 hrs by neutral red dye uptake assay; type: functional, organism-based, Influenza A virus (A/duck/Minnesota/1525/1981(H5N1)); conditions: mdck
H5N1 subtype [43] = assay: Antiviral activity against Influenza A virus Duck/MN/1525/81/H5N1 infected MDCK cells after 3 days by virus yield reduction assay; type: functional, Influenza A virus (A/duck/Minnesota/1525/1981(H5N1))
H5N1 subtype [44] = assay: Antiviral activity against Influenza A virus Gull/PA/4175/83/H5N1 infected MDCK cells assessed as inhibition of virus-induced cytopathic effect after 3 days; type: functional, organism-based, Influenza A virus (A/gull/Pennsylvania/4175/83(H5N1)); conditions: mdck

Nc1ccn([C@@H]2C[C@H](CO)[C@@H](O)[C@H]2O)c(=O)n1 (racemic)
EC50 (H5N1 subtype [1]): 1.4 µM | EC50 (H5N1 subtype [2]): 1.8 µM | EC90 (H5N1 subtype [3]): 2 µM | EC50 (Influenza A virus [4]): 1 µM | EC50 (Influenza A virus [5]): 2.9 µM | EC90 (Influenza A virus [6]): 12.1 µM | Ratio IC50/EC50 [7]: > 173 | Ratio IC50/EC50 [8]: > 83 | Ratio [9]: > 24 | Ratio IC50/EC50 [10]: > 376 | Ratio IC50/EC50 [11]: > 296 | Ratio IC50/EC50 [12]: > 230 | Ratio [13]: > 207 | Ratio IC50/EC50 [14]: > 414 | Ratio IC50/EC50 [15]: > 143 | Ratio [16]: > 34 | EC50 (Influenza A virus [17]): 1.5 µM | EC50 (Influenza A virus [18]): 1.9 µM | EC90 (Influenza A virus [19]): 4.4 µM | EC50 [20]: 1.9 µM | EC50 [21]: 2 µM | EC90 [22]: 2.3 µM | EC50 (Influenza A virus [23]): 2.8 µM | EC50 (Influenza A virus [24]): 4.6 µM | EC90 (Influenza A virus [25]): 3.5 µM | EC50 (Influenza B virus [26]): 0.8 µM | EC50 (Influenza B virus [27]): 1.3 µM | EC90 (Influenza B virus [28]): 3.8 µM | Ratio IC50/EC50 [29]: > 276 | Ratio IC50/EC50 [30]: > 218 | Ratio [31]: > 94 | Ratio IC50/EC50 [32]: > 218 | Ratio IC50/EC50 [33]: > 207 | Ratio [34]: > 180 | Ratio IC50/EC50 [35]: > 148 | Ratio IC50/EC50 [36]: > 90 | Ratio [37]: > 118 | Ratio IC50/EC50 [38]: > 518 | Ratio IC50/EC50 [39]: > 318 | Ratio [40]: > 109 | EC50 (H5N1 subtype [41]): 2.4 µM | EC50 (H5N1 subtype [42]): 5 µM | EC90 (H5N1 subtype [43]): 17.6 µM | EC50 (H5N1 subtype [44]): 1.1 µM
